Results as given in ChEMBL document CHEMBL3091449, “Synthesis and antimicrobial profile of N-substituted imidazolium oximes and their monoquaternary salts against multidrug resistant bacteria” (2013).
≈ marks a conversion by molar mass, not a printed value.

Tests used:
Type in all cases: functional
Aspergillus fumigatus = test: Antifungal activity against Aspergillus fumigatus FNSST 3833 assessed as diameter of zone of inhibition at 10 ug/disc after 72 hrs by disc diffusion method; conditions: FNSST 3833, 72 h, read-out: DIZ
How it was run: (§1)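 The positive control was amphotericin B 10 µg discs on Sabouraud dextrose agar spread with 100 µL of a 10^4 cfu/mL fungal suspension. Plates were kept at 30 °C for 48 h (yeast) or 72 h (molds). Inhibition zone was measured including the 6 mm disc, in triplicate, mean ± SE.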

Talaromyces funiculosus = test: Antifungal activity against Penicillium funiculosum FNSST 3724 assessed as diameter of zone of inhibition at 10 ug/disc after 72 hrs by disc diffusion method; conditions: FNSST 3724, 72 h, read-out: DIZ; how it was run: as §1
Candida albicans = test: Antifungal activity against Candida albicans ATCC 10231 assessed as diameter of zone of inhibition at 10 ug/disc after 48 hrs by disc diffusion method; conditions: ATCC 10231, 48 h, read-out: DIZ; how it was run: as §1
Pseudomonas aeruginosa [1] = test: Antibacterial activity against GIM-1 expressing Pseudomonas aeruginosa isolate 197 after 18 to 24 hrs by two-fold broth microdilution assay
How it was run: (§2)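 CLSI two-fold broth microdilution was used. Compounds were dissolved in DMSO, brought to 10 mg/mL in medium, then serially diluted in Mueller Hinton broth over 400–0.09 µg/mL. Overnight MHB cultures were diluted to 10^6 CFU/mL, and 10 µL was added per well. Plates were incubated 18–24 h at 37 °C, then 0.2 mg/mL INT was added for 30 min at 37 °C. MIC was the lowest concentration with no visible growth or pink colour, triplicate.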

Acinetobacter baumannii = test: Antibacterial activity against SIM-1 expressing Acinetobacter baumannii isolate 170 after 18 to 24 hrs by two-fold broth microdilution assay
How it was run: (§3)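 CLSI two-fold broth microdilution. Compounds dissolved in DMSO, 10 mg/mL stock, serially diluted to 400–0.09 µg/mL in Mueller Hinton broth. Wells inoculated with 10^6 CFU/mL bacteria and incubated 18–24 h at 37 °C. 0.2 mg/mL INT added for 30 min. MIC taken as the lowest concentration with no visible growth or pink colour. Triplicate.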

Escherichia coli [2] = test: Antibacterial activity against […] expressing Escherichia coli isolate 235 after 18 to 24 hrs by two-fold broth microdilution assay; how it was run: as §3
Escherichia coli [3] = test: Antibacterial activity against TEM-1/SHV-12 expressing Escherichia coli isolate 237 after 18 to 24 hrs by two-fold broth microdilution assay; how it was run: as §3
Escherichia coli [4] = test: Antibacterial activity against […] expressing Escherichia coli isolate 4024 after 18 to 24 hrs by two-fold broth microdilution assay; how it was run: as §3
Aeromonas caviae [5] = test: Antibacterial activity against TEM-1/CTX-M-15 expressing Aeromonas caviae isolate 260 after 18 to 24 hrs by two-fold broth microdilution assay; how it was run: as §2
Aeromonas caviae [6] = test: Antibacterial activity against […] expressing Aeromonas caviae isolate 258 after 18 to 24 hrs by two-fold broth microdilution assay; how it was run: as §2
Aeromonas hydrophila [7] = test: Antibacterial activity against TEM-1/SHV-12 expressing Aeromonas hydrophila isolate 268 after 18 to 24 hrs by two-fold broth microdilution assay; how it was run: as §2
Kluyvera intermedia = test: Antibacterial activity against TEM-1/SHV-12/[…] expressing Enterobacter intermedius isolate 243 after 18 to 24 hrs by two-fold broth microdilution assay; how it was run: as §2
Enterobacter cloacae [8] = test: Antibacterial activity against CTX-15 expressing Enterobacter cloacae isolate 51 after 18 to 24 hrs by two-fold broth microdilution assay
Enterobacter cloacae [9] = test: Antibacterial activity against TEM-1/CTX-M-15 expressing Enterobacter cloacae isolate 62 after 18 to 24 hrs by two-fold broth microdilution assay
Enterobacter cloacae [10] = test: Antibacterial activity against TEM-1/SHV-12 expressing Enterobacter cloacae isolate 306 after 18 to 24 hrs by two-fold broth microdilution assay
Klebsiella pneumoniae [11] = test: Antibacterial activity against TEM-1/SHV-12 expressing Klebsiella pneumoniae isolate 303 after 18 to 24 hrs by two-fold broth microdilution assay; how it was run: as §2
[12] = system: Stenotrophomonas maltophilia; test: Antibacterial activity against […] expressing Stenotrophomonas maltophilia isolate 125 after 18 to 24 hrs by two-fold broth microdilution assay; how it was run: as §2
Aeromonas hydrophila [13] = test: Antibacterial activity against Aeromonas hydrophila FNSST 014 after 18 to 24 hrs by two-fold broth microdilution assay; how it was run: as §2
Pseudomonas aeruginosa [14] = test: Antibacterial activity against Pseudomonas aeruginosa FNSST 982 after 18 to 24 hrs by two-fold broth microdilution assay; how it was run: as §2
Klebsiella pneumoniae [15] = test: Antibacterial activity against Klebsiella pneumoniae FNSST 011 after 18 to 24 hrs by two-fold broth microdilution assay; how it was run: as §2
Escherichia coli [16] = test: Antibacterial activity against Escherichia coli FNSST 982 after 18 to 24 hrs by two-fold broth microdilution assay; how it was run: as §2
Clostridium perfringens [17] = test: Antibacterial activity against Clostridium perfringens FNSST 4999 after 18 to 24 hrs by two-fold broth microdilution assay; how it was run: as §3
Staphylococcus aureus [18] = test: Antibacterial activity against Staphylococcus aureus ATCC 25923 after 18 to 24 hrs by two-fold broth microdilution assay; how it was run: as §2
Enterococcus faecalis [19] = test: Antibacterial activity against Enterococcus faecalis ATCC 29212 after 18 to 24 hrs by two-fold broth microdilution assay; how it was run: as §2
Bacillus cereus [20] = test: Antibacterial activity against Bacillus cereus ATCC 11778 after 18 to 24 hrs by two-fold broth microdilution assay; how it was run: as §2
Aeromonas hydrophila [21] = test: Antibacterial activity against Aeromonas hydrophila FNSST 014 assessed as diameter of zone of inhibition at 30 ug/disc after 24 hrs by disc diffusion method; conditions: FNSST 014, 24 h, read-out: DIZ
How it was run: (§4)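 Ampicillin 30 µg discs were the positive control on Mueller Hinton agar. The agar was spread with 100 µL of a 10^6 cfu/mL overnight TSB culture grown at 37 °C. Plates were incubated 24 h at 37 °C, and zone diameter was read including the 6 mm disc, in triplicate, mean ± SE.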

Pseudomonas aeruginosa [22] = test: Antibacterial activity against Pseudomonas aeruginosa FNSST 982 assessed as diameter of zone of inhibition at 30 ug/disc after 24 hrs by disc diffusion method; conditions: FNSST 982, 24 h, read-out: DIZ; how it was run: as §4
Klebsiella pneumoniae [23] = test: Antibacterial activity against Klebsiella pneumoniae FNSST 011 assessed as diameter of zone of inhibition at 30 ug/disc after 24 hrs by disc diffusion method; conditions: FNSST 011, 24 h, read-out: DIZ; how it was run: as §4
Escherichia coli [24] = test: Antibacterial activity against Escherichia coli FNSST 982 assessed as diameter of zone of inhibition at 30 ug/disc after 24 hrs by disc diffusion method; conditions: FNSST 982, 24 h, read-out: DIZ; how it was run: as §4
Clostridium perfringens [25] = test: Antibacterial activity against Clostridium perfringens FNSST 4999 assessed as diameter of zone of inhibition at 30 ug/disc after 24 hrs by disc diffusion method; conditions: FNSST 4999, 24 h, read-out: DIZ
How it was run: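 Ampicillin 30 µg disc run as positive control in CLSI disc diffusion. 100 µL of 10^6 cfu/mL bacteria spread on Mueller Hinton agar, incubated 24 h at 37 °C. Zone diameter measured in mm including the disc, triplicate, mean ± SE.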

Staphylococcus aureus [26] = test: Antibacterial activity against Staphylococcus aureus ATCC 25923 assessed as diameter of zone of inhibition at 30 ug/disc after 24 hrs by disc diffusion method; conditions: ATCC 25923, 24 h, read-out: DIZ; how it was run: as §4
Enterococcus faecalis [27] = test: Antibacterial activity against Enterococcus faecalis ATCC 29212 assessed as diameter of zone of inhibition at 30 ug/disc after 24 hrs by disc diffusion method; conditions: ATCC 29212, 24 h, read-out: DIZ; how it was run: as §4
Bacillus cereus [28] = test: Antibacterial activity against Bacillus cereus ATCC 11778 assessed as diameter of zone of inhibition at 30 ug/disc after 24 hrs by disc diffusion method; conditions: ATCC 11778, 24 h, read-out: DIZ; how it was run: as §4

Question: What does the source list for C[C@@H]1[C@H](O)[C@@H](C)/C=C/C=C/C=C/C=C/C=C/C=C/C=C/[C@H](O[C@@H]2O[C@H](C)[C@@H](O)[C@H](N)[C@@H]2O)C[C@@H]2O[C@](O)(C[C@@H](O)C[C@@H](O)[C@H](O)CC[C@@H](O)C[C@@H](O)CC(=O)O[C@H]1C)C[C@H](O)[C@H]2C(=O)O [AMPHOTERICIN B]?
Answer: zone of inhibition at 10 µg/disc (Aspergillus fumigatus): 19.2 mm; zone of inhibition at 10 µg/disc (Talaromyces funiculosus): 18.3 mm; zone of inhibition at 10 µg/disc (Candida albicans): 21.6 mm

Question: What does the source list for CO/N=C(\C(=O)N[C@@H]1C(=O)N2C(C(=O)O)=C(COC(C)=O)CS[C@H]12)c1csc(N)n1 [CEFOTAXIME]?
Answer: MIC (Pseudomonas aeruginosa [1]): 256 µg/mL (≈ 562 µM); MIC (Acinetobacter baumannii): > 256 µg/mL; MIC (Escherichia coli [2]): > 256 µg/mL; MIC (Escherichia coli [3]): > 256 µg/mL; MIC (Escherichia coli [4]): 256 µg/mL (≈ 562 µM); MIC (Aeromonas caviae [5]): 256 µg/mL (≈ 562 µM); MIC (Aeromonas caviae [6]): 258 µg/mL (≈ 566 µM); MIC (Aeromonas hydrophila [7]): 256 µg/mL (≈ 562 µM); MIC (Kluyvera intermedia): 8 µg/mL (≈ 17.6 µM); MIC (Enterobacter cloacae [8]): 32 µg/mL (≈ 70.3 µM); MIC (Enterobacter cloacae [9]): > 256 µg/mL; MIC (Enterobacter cloacae [10]): > 128 µg/mL; MIC (Klebsiella pneumoniae [11]): 64 µg/mL (≈ 141 µM); MIC [12]: 32 µg/mL (≈ 70.3 µM); MIC (Aeromonas hydrophila [13]): 8 µg/mL (≈ 17.6 µM); MIC (Pseudomonas aeruginosa [14]): 16 µg/mL (≈ 35.1 µM); MIC (Klebsiella pneumoniae [15]): 0.5 µg/mL (≈ 1.1 µM); MIC (Escherichia coli [16]): 0.5 µg/mL (≈ 1.1 µM); MIC (Clostridium perfringens [17]): 0.1 µg/mL (≈ 0.22 µM); MIC (Staphylococcus aureus [18]): 0.5 µg/mL (≈ 1.1 µM); MIC (Enterococcus faecalis [19]): 0.5 µg/mL (≈ 1.1 µM); MIC (Bacillus cereus [20]): 0.25 µg/mL (≈ 0.549 µM); zone of inhibition at 30 µg/disc (Aeromonas hydrophila [21]): 14.7 mm; zone of inhibition at 30 µg/disc (Pseudomonas aeruginosa [22]): 10.4 mm; zone of inhibition at 30 µg/disc (Klebsiella pneumoniae [23]): 21.4 mm; zone of inhibition at 30 µg/disc (Escherichia coli [24]): 22.8 mm; zone of inhibition at 30 µg/disc (Clostridium perfringens [25]): 28.5 mm; zone of inhibition at 30 µg/disc (Staphylococcus aureus [26]): 21.7 mm; zone of inhibition at 30 µg/disc (Enterococcus faecalis [27]): 23.5 mm; zone of inhibition at 30 µg/disc (Bacillus cereus [28]): 26.8 mm
